A selection: hits, their analogues and other compounds. The true share with any hit is near 3.9%.
UPR CHOP act: activators of apoptotic arm of unfolded protein response (CHOP); 330,000 tested, 0.34% active; activation, % at 10 µM; CHO-CHOP luciferase reporter, UPR activation, luminescence; percent of tunicamycin response over DMSO baseline; AID 449763;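 active = at 10 µM dose, activation of 40% or more, normalized to positive control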;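 note: 100% = tunicamycin at 10 µg/mL and 0% = DMSO alone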
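Dosing – one dose, 10 µM in 0.5% DMSO · System – CHO-CHOP cells, stable luciferase reporter of PERK-eIF2a-CHOP signalling · Input – 500 cells/well · Control set – tunicamycin 10 µg/mL final as positive, DMSO-only wells as negative · Timing – 6 h compound treatment, 37 °C · Measure – % activation vs tunicamycin · Technique – luminescence read with Steady-Glo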
tim23-1 inh: tim23-1 yeast growth inhibition. 330,000 tested, 1.3% active. inhibition, % at 20 µM. S. cerevisiae tim23-1 growth, BacTiter-Glo luminescence, 24 h. AID 463212;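 active = growth inhibition of the mutant yeast at or above 50%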;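 note: temperature-sensitive mutant grown at 25 °C; plate controls were DMSO-treated mutant yeast for no effect and medium wells lacking yeast for full effect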
TIM10 inh: inhibits growth of TIM10 yeast strain; S. cerevisiae TIM10 strain growth, BacTiter-Glo luminescence, 24 h; inhibition, % at 10 µM; 330,000 tested, 1.4% active; AID 463195;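 active = inhibition of 40% or more at the single tested concentration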;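 note: wild-type TIM10 isogenic control strain grown at permissive 25 °C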
tim10-1 inh: growth inhibitors of tim10-1 mutant yeast; S. cerevisiae tim10-1 ts strain growth, BacTiter-Glo, 24 h; inhibition, % at 20 µM; 330,000 tested, 2.2% active; AID 463190;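 active = inhibition of at least 40%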;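 note: mutant grown at 25 °C; 0% = DMSO wells with yeast and 100% = wells holding no yeast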
UPR XBP1 act: adaptive UPR (XBP1) activation. 330,000 tested, 0.33% active. CHO-XBP1 luciferase reporter, IRE1-XBP1 UPR activation, luminescence; percent of tunicamycin response, DMSO as zero. activation, % at 20 µM. AID 463104;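 active = versus positive control, 20 µM dose yields 30% or more activation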;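 note: 100% = tunicamycin at 10 µg/mL and 0% = DMSO only wells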
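Test system: CHO-XBP1 luciferase reporter cells | Buffer or medium: Serum-containing F12 medium, 10% FBS | Schedule: 6 h compound exposure at 37 °C, 5% CO2 | Detection: Steady-Glo luciferase glow luminescence, 10 min after reagent addition | Read-out basis: Activation, % of tunicamycin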
tim10-1 conf: confirmation of tim10-1 mutant yeast growth inhibitors; shares compounds with tim10-1 inh; S. cerevisiae tim10-1 ts strain growth, BacTiter-Glo, 24 h; inhibition, % at 20 µM; 7,400 tested, 56% active;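 active = inhibition of yeast growth at or above a set limit in either of two repeat tests at 20 µM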;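 note: tim10-1 mutant grown at permissive 25 °C to find synthetic lethal compounds; 0% = DMSO yeast wells and 100% = medium wells without yeast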
* hit, by the source's call; / = not tested or not shown.

SMILES	UPR CHOP act	tim23-1 inh	TIM10 inh	tim10-1 inh	UPR XBP1 act	tim10-1 conf
CCN(CC)CCCn1c2c(c(SCC(=O)Nc3ccc4c(c3)OCO4)nc1=O)CCC2	0	-1	8	4	-1	/
O=C(c1cc2ccccc2oc1=O)N(Cc1ccccc1F)C1CCS(=O)(=O)C1 (stereo not drawn)	11	-9	-2	-5	2	/
O=c1cc(-c2ccccc2)n(S(=O)(=O)c2ccccc2)o1	-1	31	40	36	0	/
Cc1ccc(C)c(N2CCN(C(=O)c3ccc4c(c3)c(C)c(C)n4C)CC2)c1	0	36	27	43*	-2	18
Cc1ccc(S(=O)(=O)NCC(=O)Nc2cccnc2)cc1C	-1	-5	-12	-11	0	/
Cc1ccc(C)c(NC(=S)NNC(=O)c2cc3c(s2)CCC(C)C3)c1 (stereo not drawn)	-3	33	22	44*	-1	34*
COc1ccc(C(=O)OCC(=O)NC2CCCCCCC2)cc1OC	-1	15	5	-10	-5	/
COC(=O)[C@@H](NC(=O)N1CCC(Cc2ccccc2)CC1)C(C)C	1	5	0	5	-2	/
CCC1CCCCN1c1nc(-c2ccncc2)nc2ccccc12 (stereo not drawn)	1	43	27	50*	4	38*
c1ccc(-c2nc(N3CCOCC3)cc(N3CCOCC3)n2)cc1	0	28	11	5	-3	/
CC1=C(/C=C/C(C)=C/C=C/C(C)=C/CO)C(C)(C)CCC1	2	34	22	44*	-2	15
CCOc1cc(/C=C2\SC(=NC)N(C)C2=O)cc(Cl)c1OC(C)=O	0	20	-16	22	18	/
CC(C)(Oc1ccc(Cl)cc1)C(=O)O/N=C(\N)c1ccncc1	0	3	5	47*	4	3
O=C(CSc1nc(N2CCOCC2)nc(N2CCOCC2)n1)Nc1cccc(C(F)(F)F)c1	0	-10	1	-5	-1	/
Cc1ccc(/C=C2\C(=O)Nc3ccccc32)o1	1	14	16	31	2	/
Cc1cccc(OCC(=O)N(Cc2ccccc2)c2c(N)n(Cc3ccccc3)c(=O)[nH]c2=O)c1	2	17	2	12	4	/
COc1ccc(OC)c(CN2CCN(C(=O)[C@@H](NC(=O)c3cccc(C)c3)C(C)C)CC2)c1	-2	-8	9	-11	-2	/
Cc1cc(C)c(S(=O)(=O)N2CCN(C(=O)C3COc4ccccc4O3)CC2)c(C)c1 (stereo not drawn)	-2	44	21	40*	-4	28
CC(C)c1ccc(NC(=O)c2cc(S(=O)(=O)NCC3COc4ccccc4O3)ccc2F)cc1 (stereo not drawn)	1	34	38	43*	-3	43*
Nc1nc(SCC(=O)N2CCCCC2)[nH]c(=O)c1NC(=O)c1ccccc1F	-1	-6	12	-7	4	/
O=c1c2cn[nH]c2nc(SCc2cc(=O)n3cc(Br)ccc3n2)n1-c1ccc(Br)cc1	-1	1	11	16	2	/
N#C/C(=C\c1cccnc1)c1nc2c(s1)CCCC2	9	13	20	43*	4	32*
CCC(=O)N1CCN(c2ccc(Cl)cc2NC(=O)c2ccc([N+](=O)[O-])o2)CC1	5	31	27	40*	-3	27
COc1ccc(CNc2cccc3[nH]c(C(F)(F)F)nc23)cc1	-1	40	29	43*	3	25
CCNC(=O)COC(=O)c1cc(-c2ccc(OC)cc2)nc2ccccc12	-1	42	20	18	1	/
SMILES	UPR CHOP act	tim23-1 inh	TIM10 inh	tim10-1 inh	UPR XBP1 act	tim10-1 conf
Cn1nc(C(F)(F)F)c(-c2ccc(Br)cc2)c1NC(=O)c1ccco1	-3	32	3	40*	5	14
Cc1cc(C)cc(Oc2coc3cc(OC(=O)c4cccnc4)ccc3c2=O)c1	0	27	23	39	-2	/
Clc1ccccc1C1CC(c2ccccc2)Nc2ncnn21 (stereo not drawn)	-1	21	3	9	-1	/
COc1ccc(CNC(=S)N/N=C(/C)c2ccccc2)cc1	4	34	33	35	2	/
N#Cc1ccc(CNC(=O)N2CCOCC2)cc1	/	2	-12	4	/	/
COCCn1c(=S)[nH]c2cc(C(=O)N3CC(C)CC(C)C3)ccc2c1=O (stereo not drawn)	5	-8	-33	41*	-6	-62
CCOC(=O)CSc1nnc(CNc2ccccc2Cl)n1-c1ccccc1	1	24	3	45*	1	20
COc1ccccc1N1CCN(C2CC(=O)N(c3cccc(Br)c3)C2=O)CC1 (stereo not drawn)	-2	27	11	49*	-4	36*
CC(C)c1ccc(/C=N/n2c(COc3ccccc3)n[nH]c2=S)cc1	1	32	18	43*	1	21
CCCN(CC(=O)Nc1ccccc1C)C(=O)c1ccc2ccccc2n1	0	12	-7	19	-4	/
Nc1ncnc2c1ncn2[C@@H]1O[C@H](CNC(=O)[C@@H](N)C2CCCCC2)[C@@H](O)[C@H]1O	0	22	-12	-6	0	/
Cc1ccc(-c2csc3ncnc(-n4nnc5ccccc54)c23)cc1C	3	38	25	42*	0	31*
COc1ccc(/C=N/NC(=O)c2ccoc2C)cc1OC	3	10	-13	2	3	/
CC(NC(=O)c1cccc(Cl)c1)C1CC2CCC1C2 (stereo not drawn)	-1	38	19	45*	-2	35*
O=C(Cn1cnc(S(=O)(=O)N2CCOCC2)c1)Nc1ccc(OC(F)(F)F)cc1	-1	10	-1	-5	-3	/
Cc1onc(-c2ccccc2)c1C(=O)Nc1sc2c(c1C(N)=O)CCC2	2	23	13	47*	4	28
CCC(=O)c1ccc(OCC(=O)OCC(=O)N2CCCc3ccccc32)cc1	0	48	13	43*	-3	28
COc1ccc(-c2nc(C)ncc2-c2ccccc2)c(O)c1	0	23	5	41*	2	17
CCOC(=O)C1CN(S(=O)(=O)c2cccc(C(F)(F)F)c2)c2cc(CC(=O)OC)ccc2O1 (stereo not drawn)	-2	18	7	47*	-2	25
Cc1ccc(S(=O)(=O)NC2CCCCCCC2)cc1	-1	42	-17	8	-3	/
COc1ccc(S(=O)(=O)n2nc(OC(=O)c3cccs3)cc2NC(=O)c2cccs2)cc1	-1	8	-5	45*	-1	30*
